GSK3beta inhib = inhibitors of human GSK3beta kinase; AID 2097; 300,000 tested, 0.038% active; P49841; GST-GSK3beta kinase, ADP-Glo luminescence, 60 min; active compounds read low; activity score (negative = inhibition), % at 10 µM;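 active means more than half of replicate wells score below -50%, meaning over 50% inhibition versus plate controls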;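 further: 0% = median DMSO wells and -100% = median GW8510 positive control wells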
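Assay system: GST-fused GSK3beta enzyme, cell-free / Medium: Tris pH 7.5 buffer with MgCl2, DTT, BSA, heparin / Also added: peptide substrate plus 25 µM ATP (final) / Compound: 10 µM single point / Timing: kinase reaction with compound 60 min at room temperature / Detection: ADP-Glo luminescence / Benchmarks: DMSO neutral wells and GW8510 at 20 µM as positive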
GSK3A inh = human GSK-3 alpha kinase inhibition | P49840 | ADP-Glo luminescence, 60 min | inhibition, % at 10 µM | 320,000 tested, 0.1% active | AID 2650;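 active means more than half of replicates show inhibition above 20%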;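 further: GST-tagged GSK-3 alpha with peptide substrate and 25 µM ATP; 0% = DMSO neutral wells and 100% = GW8510 positive control wells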
Target sequence (P49840 whole entry, looked up): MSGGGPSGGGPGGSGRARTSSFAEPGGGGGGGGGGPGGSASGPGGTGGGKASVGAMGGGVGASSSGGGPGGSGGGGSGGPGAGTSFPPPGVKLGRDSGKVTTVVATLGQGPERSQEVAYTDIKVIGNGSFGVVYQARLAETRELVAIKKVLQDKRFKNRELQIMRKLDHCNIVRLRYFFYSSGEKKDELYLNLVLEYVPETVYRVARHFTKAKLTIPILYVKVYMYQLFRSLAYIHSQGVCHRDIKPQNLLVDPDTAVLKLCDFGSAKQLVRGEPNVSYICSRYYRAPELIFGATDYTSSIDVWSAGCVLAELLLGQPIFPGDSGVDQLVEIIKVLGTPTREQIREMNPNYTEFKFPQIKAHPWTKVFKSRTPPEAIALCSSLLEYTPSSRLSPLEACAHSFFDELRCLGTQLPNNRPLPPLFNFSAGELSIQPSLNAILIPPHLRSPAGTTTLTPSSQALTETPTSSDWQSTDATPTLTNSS
PolyA inhibitor = yeast polyadenylation inhibition | 300,000 tested, 0.02% active | AID 1875 | activity score, % at 12 µM | S. cerevisiae SKY197-pL101 polyadenylation reporter, beta-gal luminescence; efflux-impaired pdr1/pdr3 knockout yeast; score 100 = 6 SD above DMSO;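 active means lowest replicate activity score at least 50, where 100 means six control SD above control mean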;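 further: yeast exposed to compound for 9 h at 30 °C; higher score means more reporter readthrough which indicates perturbed polyadenylation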
STK33 kinase inh = human STK33 kinase inhibition. inhibition, % at 10 µM. purified STK33, MBP phosphorylation, ADP-Glo luminescence. 320,000 tested, 0.073% active. AID 2661. Q9BYT3;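 active means inhibition at or above 25%, using the most active replicate where run in duplicate; inactive means inhibition below 25%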
Efflux pump inh = inhibitors of Candida antifungal efflux pumps expressed in yeast. S. cerevisiae Candida pump triplex, Nile Red efflux. inhibition, % at 10 µM. 330,000 tested, 0.44% active. AID 485275;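 active means plate passing quality check with inhibition over a set limit, or well fluorescence over plate mean plus 4 SD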;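 further: Nile Red retained in pooled yeast measured as flow cytometry median fluorescence; 0% = buffer negative control and 100% = Enniatin B positive control; higher means more Nile Red kept so more efflux inhibition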
Yeast cmpd fluor = compound fluorescence in yeast efflux pump counter-screen. shares compounds with Efflux pump inh. S. cerevisiae AD/pABC3, flow cytometry. fluorescence ratio to DMSO, % at 10 µM. 1,700 tested, 4% active. AID 588517;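 active means fluorescence ratio to DMSO above its plate's cutoff, the plate mean ratio plus 5 SD, cut at about 210% in these data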;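 further: unstained yeast with no Nile Red so the signal is compound autofluorescence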
Mdr1 pump inh = blocks the Candida albicans Mdr1 efflux pump in yeast; S. cerevisiae AD/CaMDR1, Nile Red efflux, flow cytometry; 1,700 tested, 1% active; AID 588518; shares compounds with Efflux pump inh; inhibition, % at 10 µM; in the data active means inhibition above about 26%;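 further: 0% = DMSO vehicle and 100% = reference inhibitor; higher means more Nile Red retained so more efflux inhibition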
CaCdr2 efflux inh = blocks the Candida albicans Cdr2 efflux pump in yeast. shares compounds with Efflux pump inh. S. cerevisiae AD/CaCDR2, Nile Red retention, flow cytometry. 1,700 tested, 4% active. Nile Red retention ratio vs DMSO, % at 10 µM. AID 588520; in the data active means Nile Red retention ratio vs DMSO above about 190%;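 further: higher ratio means more blocking of Cdr2 efflux of the dye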
Cdr1 pump inh = Candida Cdr1 efflux pump inhibition; shares compounds with Efflux pump inh; inhibition, % at 10 µM; S. cerevisiae AD/CaCDR1, Nile Red efflux, flow cytometry; AID 588522; 1,700 tested, 1% active;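 active means inhibition above the screen-wide mean plus twice its standard deviation, cut at about 32% in these data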
* hit, by the source's call; · = not tested or not shown; + = active, no number. A selection: hits, their analogues and other compounds. The true share with any hit is near 0.6%.

SMILES	GSK3beta inhib	GSK3A inh	PolyA inhibitor	STK33 kinase inh	Efflux pump inh	others
Nc1ncnc2c1ccn2[C@@H]1O[C@H](CO)[C@@H](O)[C@H]1O	-4	5	4	0	0
O=C1CN=C(c2ccccc2)c2c(sc3c2CCCC3)N1	-27	56*	4	-1	0
CC(Cc1ccccc1)[n+]1cc(/N=C(\N)[O-])on1 (stereo not given)	3	-1	20	-2	1.1*	Yeast cmpd fluor=95;Mdr1 pump inh=0;CaCdr2 efflux inh=103;Cdr1 pump inh=0
CC1CC(OC(=O)c2ccccc2)(c2ccccc2)C(C)CN1C (stereo not given)	-1	-7	14	-2	0
Cc1ccc2c(c1)C(c1ccccc1)=NCC(=O)N2	-2	27	-13	0	0
NC(=S)c1cn(C2OC(CO)C(O)C2O)c2ncnc(N)c12 (stereo not given)	-52*	64*	13	67*	0
CCN1/C(=C\C=C\C2=[N+](CC)c3ccccc3C2(C)C)C(C)(C)c2ccccc21	-32	36	-68	20	3.2*	Mdr1 pump inh=1;CaCdr2 efflux inh=251*;Cdr1 pump inh=1
Cc1cc(N=Nc2ccccc2C)ccc1N	2	-4	-10	-2	0
CC[C@H]1CN(C)CCc2c([nH]c3ccccc23)C(=O)C[C@@H]1/C(=C\OC)C(=O)OC	0	2	2	1	0
C[CH2][Hg][S]c1ccccc1C(=O)O	·	-1	·	0	3.0*
CC1CN(c2cc([N+](=O)[O-])ccc2Cl)CC(C)N1 (stereo not given)	4	1	·	1	0
Fc1ccccc1CN1CCN(c2ccc(Cl)cc2)CC1	-1	0	-7	0	1.7*	Yeast cmpd fluor=92;Mdr1 pump inh=0;CaCdr2 efflux inh=89;Cdr1 pump inh=0
C[C@H]1CCCC(=O)CCC/C=C/c2cc(O)cc(O)c2C(=O)O1	-44	52*	0	28*	0
COc1ccc(-n2c(O)c(C(C)=NCCCn3ccnc3)c(=O)[nH]c2=O)cc1	1	54*	-10	0	0
O=c1[nH]c(=S)[nH]c(O)c1/C=C1/C=c2ccccc2=N1	4	0	6	-1	0.5*	Yeast cmpd fluor=97;Mdr1 pump inh=0;CaCdr2 efflux inh=118;Cdr1 pump inh=0
CCCNS(=O)(=O)c1ccc(OCC(=O)N2CCN(Cc3ccc4c(c3)OCO4)CC2)c(C)c1	3	·	18	·	0
CC[n+]1c(/C=C/C=C/c2ccc(N(C)C)cc2)sc2ccccc21	-7	10	-2	7	9.9*	Yeast cmpd fluor=+;Mdr1 pump inh=10;CaCdr2 efflux inh=114;Cdr1 pump inh=0
O=C(N/N=C/c1c(O)n(Cc2ccc(F)cc2)c(=O)[nH]c1=O)c1ccccc1O	1	3	-3	0	0
O=C1CN=C(c2cccs2)c2c(sc3c2CCCC3)N1	-59*	82*	-5	-2	0
CC(C)COC(=O)c1ccccc1C(=O)OCC(C)C	-6	0	-6	-1	0
CCN(CC)P(=O)(NC(=O)c1cccn1C)N(CC)CC	3	-2	3	-2	0
CCC(CC)C(=O)NC1CCSC1=O (stereo not given)	1	·	-3	1	0
O=C(N/N=C/c1c(O)n(Cc2ccccc2)c(=O)[nH]c1=O)c1ccccc1O	0	-1	12	-1	14*	Yeast cmpd fluor=98;Mdr1 pump inh=0;CaCdr2 efflux inh=101;Cdr1 pump inh=0
O=P(Nc1ccccc1Cl)(c1ccccc1)c1nc2c(s1)CCCC2 (stereo not given)	3	-1	6	1	0
C[C@]12CC[C@H](O)CC1=CCC1C2CC[C@]2(C)C(=O)[C@H](Br)CC12 (stereo not given in full)	·	0	·	-1	0
SMILES	GSK3beta inhib	GSK3A inh	PolyA inhibitor	STK33 kinase inh	Efflux pump inh	others
CN(C)c1ccc(/C=C/C=C/c2sc3ccccc3[n+]2C)cc1	-1	-2	-3	2	0
Oc1cc2c(cc1O)[C@H]1c3ccccc3CN[C@@H]1CC2	-2	8	10	28*	0
C=CCN1C(=O)NC(=O)/C(=C/c2cc3c4c(c2)CCCN4CCC3)C1=O	-2	-1	3	2	1.6*	Yeast cmpd fluor=118;Mdr1 pump inh=0;CaCdr2 efflux inh=114;Cdr1 pump inh=0
CC(C)[C@H]1C(=O)O[C@H](C(C)C)C(=O)N(C)[C@@H](C(C)C)C(=O)O[C@H](C(C)C)C(=O)N(C)[C@@H](C(C)C)C(=O)O[C@H](C(C)C)C(=O)N1C	4	-1	-7	1	86*	Yeast cmpd fluor=92;Mdr1 pump inh=123*;CaCdr2 efflux inh=114;Cdr1 pump inh=80*
Cc1cc2c(s1)NC(=O)CN=C2c1cccs1	-23	54*	2	4	0
COc1ccc2nc(NC(=O)CCc3nc(C4=CCN(C)CC4)no3)sc2c1	-1	53*	0	3	0
CSc1ccccc1C(=O)C1CCCN(Cc2ccn[nH]2)C1 (stereo not given)	1	-2	10	-3	0
CCN1C(=O)C(=C/C=C/c2ccco2)C(=O)N(CC)C1=S	5	-4	·	3	0
Cc1ccccc1C1=NCC(=O)N(CC(=O)NCc2ccco2)c2sc3c(c21)CCCC3	·	0	·	0	0
CN1C2CCC1CC(OC(=O)CCN1CCCC1)C2 (stereo not given)	2	-5	1	-1	0.5*	Yeast cmpd fluor=102;Mdr1 pump inh=0;CaCdr2 efflux inh=107;Cdr1 pump inh=0
CCC1(C2=NCCN2)Cc2ccccc2O1 (stereo not given)	·	0	·	-2	0
CCN1C(=O)/C(=C/c2ccc(N(CC)CC)cc2OC)C(=O)NC1=S	1	-1	5	-1	0
CC(C)OP(=O)(OC(C)C)C(O)c1ccccc1F (stereo not given)	1	0	-20	-1	0
CCN1C(=O)C(=C2C=C(C)N(Cc3ccco3)C(C)=C2)C(=O)N(CC)C1=S	-2	55*	-19	4	0
Cc1nc2ccccc2c(=O)n1-c1ccc(-c2ccccc2)cc1	-1	1	2	0	0
O=P(Nc1c(Cl)cccc1Cl)(c1ccccc1)c1nc2c(s1)CCCC2 (stereo not given)	1	1	-7	-2	5.9*	Yeast cmpd fluor=109;Mdr1 pump inh=-1;CaCdr2 efflux inh=102;Cdr1 pump inh=0
CC[n+]1c(/C=C/N(C)c2ccccc2)sc2ccc(Cl)cc21	-53*	10	-1	0	0

Assay outcomes as filed in PubChem BioAssay.
